Assay results reported in ChEMBL document CHEMBL1649098 (ACS Med Chem Lett, 2011).
Calls of active or inactive are those of the source.

What was measured:
[1] = Half life in dog at 0.5 mg/kg, iv; type: ADME, organism-based, Canis lupus familiaris; set-up: dose 0.5 mg/kg, route intravenous; settings: in vivo
Outline: (§1)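 Plasma pharmacokinetics used 1 mg/kg in rat and 0.5 mg/kg in dog, given iv and po. The iv formulation was 5% dimethylacetamide/95% (40% SBE-cyclodextrin in water). Oral dosing was a methylcellulose suspension of crystalline material.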

[2] = Cmax in rat at 1 mg/kg, po; type: ADME, organism-based; set-up: dose 1 mg/kg, route oral; settings: in vivo; outline: as §1
[3] = Volume of distribution at steady state in dog at 0.5 mg/kg, iv or 0.5 mg/kg, po; type: ADME, organism-based, Canis lupus familiaris; settings: in vivo, read-out: Vdss; outline: as §1
[4] = biological target: T1, Fatty-acid amide hydrolase 1 (Mus musculus) (UniProt O08914); experiment: Inhibition of FAAH in mouse brain membrane proteomes at 10 uM by competitive activity based protein profiling; type: cell membranes
T1 sequence (whole entry): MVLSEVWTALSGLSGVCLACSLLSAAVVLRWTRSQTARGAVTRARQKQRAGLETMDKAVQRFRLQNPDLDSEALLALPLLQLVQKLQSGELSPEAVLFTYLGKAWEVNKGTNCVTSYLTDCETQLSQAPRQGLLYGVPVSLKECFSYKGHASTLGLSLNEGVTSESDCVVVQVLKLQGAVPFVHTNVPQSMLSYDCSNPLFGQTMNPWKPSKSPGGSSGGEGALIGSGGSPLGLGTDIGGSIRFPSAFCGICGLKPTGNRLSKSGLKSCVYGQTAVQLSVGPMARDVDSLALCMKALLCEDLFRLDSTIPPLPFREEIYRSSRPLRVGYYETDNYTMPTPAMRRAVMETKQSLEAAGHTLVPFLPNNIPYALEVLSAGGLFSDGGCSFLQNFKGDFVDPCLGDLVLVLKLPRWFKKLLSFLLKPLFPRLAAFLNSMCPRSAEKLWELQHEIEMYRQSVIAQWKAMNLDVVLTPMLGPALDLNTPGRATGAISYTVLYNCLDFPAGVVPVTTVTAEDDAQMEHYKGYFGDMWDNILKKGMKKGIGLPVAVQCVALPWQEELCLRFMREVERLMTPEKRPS
Outline: (§2)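 Competitive activity-based protein profiling used human and mouse brain membrane and soluble liver proteomes. Each was treated with compound at 10 or 100 μM or with DMSO, then labelled with FP-rhodamine. Serine hydrolases were resolved on fluorescent gels. Enzymes with reduced labelling intensity in the presence of inhibitor were scored as targets.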

[5] = Volume of distribution at steady state in rat at 1 mg/kg, iv or 1 mg/kg, po; type: ADME, organism-based; settings: in vivo, read-out: Vdss; outline: as §1
[6] = Half life in rat at 1 mg/kg, iv; type: ADME, organism-based; set-up: dose 1 mg/kg, route intravenous; settings: in vivo; outline: as §1
Rattus norvegicus [7] = experiment: Antihyperalgesic activity in orally dosed Sprague-Dawley rat model of complete Freund's adjuvant-induced inflammatory pain model assessed as reduction in mechanical allodynia measured 4 hrs post dose; type: functional
Outline: (§3)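 CFA was injected subcutaneously into the plantar surface of the rat hind paw. Oral dosing at 0.1-10 mg/kg began 5 days post-injection, once mechanical paw withdrawal threshold had fallen. Mechanical allodynia was read as paw withdrawal threshold 4 h after dosing. n=8 rats per group; significance versus vehicle-treated groups at p<0.05.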

Canis familiaris = experiment: Oral bioavailability in dog at 0.5 mg/kg, iv; type: ADME, organism-based, Canis lupus familiaris; settings: in vivo; outline: as §1
[8] = Clearance in dog at 0.5 mg/kg, iv or 0.5 mg/kg, po; type: ADME, organism-based, Canis lupus familiaris; settings: in vivo; outline: as §1
[9] = biological target: T2, Fatty-acid amide hydrolase 1 (Homo sapiens) (UniProt O00519); settings: 100 uM
T2 sequence (whole entry): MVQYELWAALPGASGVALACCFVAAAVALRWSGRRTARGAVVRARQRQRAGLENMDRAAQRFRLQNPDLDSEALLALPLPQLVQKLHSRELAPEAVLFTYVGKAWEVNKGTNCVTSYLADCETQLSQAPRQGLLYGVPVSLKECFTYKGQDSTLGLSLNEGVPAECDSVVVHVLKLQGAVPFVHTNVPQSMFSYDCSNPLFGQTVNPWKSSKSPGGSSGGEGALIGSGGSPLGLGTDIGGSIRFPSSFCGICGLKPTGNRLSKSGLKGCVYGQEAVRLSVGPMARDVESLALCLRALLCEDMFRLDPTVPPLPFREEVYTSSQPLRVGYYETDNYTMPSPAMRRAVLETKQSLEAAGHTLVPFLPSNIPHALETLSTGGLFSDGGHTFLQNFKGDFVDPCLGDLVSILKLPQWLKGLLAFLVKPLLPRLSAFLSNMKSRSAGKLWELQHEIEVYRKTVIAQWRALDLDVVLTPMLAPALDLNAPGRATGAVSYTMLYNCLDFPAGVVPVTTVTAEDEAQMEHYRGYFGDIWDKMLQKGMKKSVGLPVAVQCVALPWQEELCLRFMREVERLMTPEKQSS

Liver microsomes [10] = experiment: Protein binding in human liver microsomes at 0.8 mg/mL protein concentration; type: ADME, Microsome
Outline: (§4)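 Human liver microsomes at 0.8 mg/mL protein were used for half-life and microsomal protein binding. These in vitro data were used to predict human blood clearance.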

[11] = biological target: T1, Fatty-acid amide hydrolase 1 (Mus musculus); experiment: Inhibition of FAAH in mouse brain membrane proteomes at 100 uM by competitive activity based protein profiling; type: cell membranes; outline: as §2
[12] = Tmax in rat at 1 mg/kg, iv or 1 mg/kg, po; type: ADME, organism-based; settings: in vivo; outline: as §1
Homo sapiens = species on record: Homo sapiens; experiment: Inhibition of fluorophosphonate-reactive serine proteases in human liver soluble proteomes at 100 uM by competitive activity based protein profiling; outline: as §2
Liver microsomes [13] = experiment: Half life in human liver microsomes at 0.8 mg/mL protein concentration; type: ADME, Microsome; outline: as §4
Cytochrome P450 2D6 = Cytochrome P450 2D6 (Homo sapiens, UniProt P10635); experiment: Inhibition of CYP2D6; type: ADME
Outline: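 CYP inhibition was tested in human liver microsomes with relevant probe substrates.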

Mus musculus = species on record: Mus musculus; experiment: Inhibition of fluorophosphonate-reactive serine proteases in mouse liver soluble proteomes at 100 uM by competitive activity based protein profiling; outline: as §2
MDCK [14] = experiment: Apparent permeability from basolateral to apical side of MDCK cells; type: ADME, cell-based, Canis lupus familiaris; settings: dog
[15] = biological target: T2, Fatty-acid amide hydrolase 1 (Homo sapiens); settings: 10 uM
Rattus norvegicus [16] = experiment: Antihyperalgesic activity in Sprague-Dawley rat model of complete Freund's adjuvant-induced inflammatory pain model assessed as reduction in mechanical allodynia at 0.1 mg/kg, po measured 4 hrs post dose; type: functional, organism-based; set-up: dose 0.1 mg/kg; outline: as §3
Hepatocyte [17] = experiment: Metabolic stability in rat hepatocytes assessed as glutathione conjugate formation; type: ADME, cell-based
Outline: (§5)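 Reactive metabolite potential was assessed by looking for glutathione conjugates in rat or human hepatocyte incubations.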

[18] = Clearance in rat at 1 mg/kg, iv or 1 mg/kg, po; type: ADME, organism-based; settings: in vivo; outline: as §1
[19] = Tmax in dog at 0.5 mg/kg, iv or 0.5 mg/kg, po; type: ADME, organism-based, Canis lupus familiaris; settings: in vivo; outline: as §1
[20] = biological target: T3, Fatty-acid amide hydrolase 1 (Homo sapiens, UniProt O00519); experiment: Inhibition of His-tagged human FAAH N-terminal transmembrane-deleted truncated form expressed in Escherichia coli preincubated for 60 mins before oleamide substrate addition
T3 sequence (O00519 whole entry): T2 sequence (whole entry)
Outline: (§6)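 IC50 was determined after a 60 min preincubation of inhibitor with human or rat FAAH.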

[21] = biological target: T4, Fatty-acid amide hydrolase 1 (Rattus norvegicus, UniProt P97612); experiment: Irreversible inhibition of His-tagged rat FAAH N-terminal transmembrane-deleted truncated form expressed in Escherichia coli preincubated for 60 mins before oleamide substrate addition; outline: as §6
T4 sequence (P97612 whole entry): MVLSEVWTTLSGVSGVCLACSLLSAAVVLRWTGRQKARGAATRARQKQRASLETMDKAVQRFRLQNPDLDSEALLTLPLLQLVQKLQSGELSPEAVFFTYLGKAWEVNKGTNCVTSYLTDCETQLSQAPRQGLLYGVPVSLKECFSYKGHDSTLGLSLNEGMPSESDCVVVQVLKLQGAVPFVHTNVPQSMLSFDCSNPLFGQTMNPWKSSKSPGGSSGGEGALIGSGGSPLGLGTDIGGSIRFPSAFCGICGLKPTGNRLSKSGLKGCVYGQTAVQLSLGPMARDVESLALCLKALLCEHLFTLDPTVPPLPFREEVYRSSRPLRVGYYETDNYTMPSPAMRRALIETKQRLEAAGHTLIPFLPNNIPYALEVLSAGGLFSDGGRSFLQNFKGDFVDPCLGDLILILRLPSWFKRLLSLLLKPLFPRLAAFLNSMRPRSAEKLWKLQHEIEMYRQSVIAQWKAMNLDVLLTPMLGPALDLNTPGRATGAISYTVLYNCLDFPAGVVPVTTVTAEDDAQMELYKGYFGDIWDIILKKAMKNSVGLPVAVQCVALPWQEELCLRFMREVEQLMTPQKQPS

[22] = Oral bioavailability in rat at 1 mg/kg; type: ADME, organism-based; settings: in vivo; outline: as §1
Hepatocyte [23] = experiment: Metabolic stability in human hepatocytes assessed as glutathione conjugate formation; type: ADME, cell-based; outline: as §5
[24] = Cmax in dog at 0.5 mg/kg, po; type: ADME, organism-based, Canis lupus familiaris; set-up: dose 0.5 mg/kg, route oral; settings: in vivo; outline: as §1
MDCK [25] = experiment: Apparent permeability from apical to basolateral side of MDCK cells; type: ADME, cell-based, Canis lupus familiaris; settings: dog

Chain of Cytochrome P450 2D6 (P10635 whole entry): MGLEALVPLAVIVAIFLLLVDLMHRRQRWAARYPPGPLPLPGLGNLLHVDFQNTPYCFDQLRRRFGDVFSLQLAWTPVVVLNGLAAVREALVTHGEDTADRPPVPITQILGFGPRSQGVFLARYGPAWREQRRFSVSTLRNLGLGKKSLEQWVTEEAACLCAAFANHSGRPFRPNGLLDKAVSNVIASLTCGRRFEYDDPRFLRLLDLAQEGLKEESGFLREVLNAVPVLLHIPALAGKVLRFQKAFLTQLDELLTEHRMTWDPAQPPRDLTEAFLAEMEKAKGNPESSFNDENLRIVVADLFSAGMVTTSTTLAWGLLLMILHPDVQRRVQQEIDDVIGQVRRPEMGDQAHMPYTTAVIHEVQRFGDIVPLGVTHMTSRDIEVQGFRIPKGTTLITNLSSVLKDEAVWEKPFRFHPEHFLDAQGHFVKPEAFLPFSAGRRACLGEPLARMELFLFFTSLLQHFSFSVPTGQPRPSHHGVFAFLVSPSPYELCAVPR

O=C(Nc1cccnn1)N1CCC(=Cc2cccc(Oc3ccc(C(F)(F)F)cn3)c2)CC1
half-life [1]: 35.2 h
Cmax [2]: 256 ng/mL
Vd [3]: 2.9 L/kg
inhibition [4]: Active
Vd [5]: 3.2 L/kg
half-life [6]: 14.3 h
MED (Rattus norvegicus [7]): 0.1 mg/kg
F (Canis familiaris): 58%
clearance [8]: 1.3 mL/min/kg
inhibition [9]: Active
PB (Liver microsomes [10]): 90%
inhibition [11]: Active
Tmax [12]: 4 h
inhibition (Homo sapiens): inactive
t1/2 (Liver microsomes [13]): 1.75 h
IC50 (Cytochrome P450 2D6): 14500 nM
inhibition (Mus musculus): inactive
permeability (MDCK [14]): 20.2 ×10⁻⁶ cm/s
inhibition [15]: Active
inhibition (Rattus norvegicus [16]): Active
Stability (Hepatocyte [17]): Stable
clearance [18]: 3 mL/min/kg
Tmax [19]: 1 h
IC50 [20]: 7.2 nM
IC50 [21]: 7.4 nM
bioavailability [22]: 88%
Stability (Hepatocyte [23]): Stable
Cmax [24]: 240 ng/mL
permeability (MDCK [25]): 15.2 ×10⁻⁶ cm/s
